Legend:
Klebsiella pneumoniae = experiment: Antimicrobial activity against Klebsiella pneumoniae ATCC 13883 after 24 to 48 hrs; format: functional
How it was run: (§1)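 Broth microdilution at 37 °C. Glycerol stocks streaked on 1.5% agar for 24 h. Single colonies grown in broth to OD600 1.0: trypticase soy for E. coli, P. aeruginosa and S. aureus; nutrient broth for A. baumannii and K. pneumoniae; brain heart infusion for E. faecalis. Diluted to OD600 0.003 with compound dilutions from DMSO stocks. OD600 read at 24 and 48 h, 690 nm background subtracted, normalized to DMSO control; MIC99.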

Staphylococcus aureus [1] = experiment: Antimicrobial activity against methicillin-resistant Staphylococcus aureus clinical isolate IDRL 6169 after 24 to 48 hrs; format: functional
How it was run: (§2)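 Streaked from glycerol stock onto trypticase soy agar, 37 °C, 24 h. Single colonies were grown in trypticase soy broth to OD600 1.0 and diluted to OD600 0.003. Cells were incubated with compound at varying concentrations (1% DMSO stocks). Absorbance was read at 600 nm at 24 and 48 h, minus 690 nm background and relative to DMSO controls.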

Enterococcus faecalis = experiment: Antimicrobial activity against Enterococcus faecalis ATCC 51299 after 24 to 48 hrs; format: functional; how it was run: as §1
Acinetobacter baumannii = experiment: Antimicrobial activity against Acinetobacter baumannii ATCC 19606 after 24 to 48 hrs; format: functional; details: ATCC 19606 = CIP 70.34 = JCM 6841; how it was run: as §1
Escherichia coli = experiment: Antimicrobial activity against Escherichia coli ATCC 25922 after 24 to 48 hrs; format: functional; how it was run: as §1
Bacillus subtilis = experiment: Antimicrobial activity against Bacillus subtilis ATCC 6633 after 24 to 48 hrs; format: functional
Candida albicans = experiment: Antifungal activity against Candida albicans ATCC 10231 after 24 to 48 hrs; format: functional
How it was run: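 C. albicans streaked from glycerol stock onto YM agar and grown at 30 °C for 24 h. A single colony was grown in YM broth to OD600 1.0, diluted to OD600 0.003 and incubated with compound dilutions from DMSO stocks. Read at 600 nm at 24 and 48 h, 690 nm background subtracted, normalized to DMSO controls; MIC99.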

[2] = test system: Mycobacterium tuberculosis; experiment: Antimicrobial activity against Mycobacterium tuberculosis H37Rv after 24 to 48 hrs; format: functional
[3] = test system: Mycolicibacterium smegmatis; experiment: Antimicrobial activity against Mycobacterium smegmatis ATCC 607 after 24 to 48 hrs; format: functional
How it was run: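 M. smegmatis streaked from glycerol stock onto nutrient agar (1.5%), then grown at 37 °C in nutrient broth with Tyloxapol added to prevent clumping, to OD600 1.0. Diluted to OD600 0.003 and exposed to compound dilutions from DMSO stocks. Absorbance at 600 nm read at 24 and 48 h, 690 nm background subtracted, normalized to DMSO controls; MIC99.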

Staphylococcus aureus [4] = experiment: Antimicrobial activity against methicillin-susceptible Staphylococcus aureus clinical isolate IDRL 8545 after 24 to 48 hrs; format: functional; how it was run: as §1
[5] = Cytotoxicity against african green monkey Vero cells after 72 hrs by MTT assay; format: cell-based; details: chlorocebus sabaeus, read-out: MIC50
How it was run: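 Vero cells (ATCC CCL-81) in MEM with 10% FBS, 1% PennStrep and 1% Glutamax, seeded at 3.0 × 10^4 cells/well and left to adhere overnight. Compound in DMSO added to final 100 to 0.16 μM, in triplicate, for 72 h at 37 °C, 4.5% CO2. MTT 1.0 mg/mL in phenol red-free RPMI for 3 h, formazan dissolved in isopropanol. A570 minus A690 gave % viability vs DMSO control; dose-response curves gave 50% growth-inhibitory concentration.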

Staphylococcus aureus [6] = experiment: Antimicrobial activity against methicillin-resistant Staphylococcus aureus ATCC 43300 after 24 to 48 hrs; format: functional; how it was run: as §2
[7] = test system: Mycolicibacterium smegmatis; experiment: Antimicrobial activity against Mycobacterium smegmatis MC24517 after 24 to 48 hrs; format: functional
How it was run: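 Grown from glycerol stock on nutrient agar (1.5%) at 37 °C for 24 h, with Tyloxapol added to prevent clumping. Colonies were grown in nutrient broth to OD600 1.0, diluted to OD600 0.003 and incubated with compound dilutions (1% DMSO stocks). OD600 was read at 24 and 48 h, corrected for 690 nm background and standardised to DMSO controls.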

Pseudomonas aeruginosa = experiment: Antimicrobial activity against Pseudomonas aeruginosa ATCC 27853 after 24 to 48 hrs; format: functional; how it was run: as §1

| SMILES | MIC99 (Klebsiella pneumoniae) | MIC99 (Staphylococcus aureus [1]) | MIC99 (Enterococcus faecalis) | MIC99 (Acinetobacter baumannii) | MIC99 (Escherichia coli) | MIC99 (Bacillus subtilis) | MIC99 (Candida albicans) | MIC99 [2] | MIC99 [3] | MIC99 (Staphylococcus aureus [4]) | CC50 at 72 h [5] | MIC99 (Staphylococcus aureus [6]) | MIC99 [7] | MIC99 (Pseudomonas aeruginosa) |
| --- | --- | --- | --- | --- | --- | --- | --- | --- | --- | --- | --- | --- | --- | --- |
| O=CNCCCC[C@H](NC(=O)[C@@H]1COC(c2ccccc2O)=N1)C(=O)O | > 100 µM | > 100 µM | > 100 µM | > 100 µM | > 100 µM | > 100 µM | > 100 µM | > 200 µM | > 100 µM | > 100 µM | 164 µM | > 100 µM | > 100 µM | > 100 µM |
| O=CNCCCC[C@@H](NC(=O)[C@H]1COC(c2ccccc2O)=N1)C(=O)O | > 100 µM | > 100 µM | > 100 µM | > 100 µM | > 100 µM | > 100 µM | > 100 µM | > 200 µM | > 100 µM | > 100 µM | > 200 µM | > 100 µM | > 100 µM | > 100 µM |
| O=CNCCCC[C@H](NC(=O)[C@H]1COC(c2ccccc2O)=N1)C(=O)O | > 100 µM | > 100 µM | > 100 µM | > 100 µM | > 100 µM | > 100 µM | > 100 µM | > 200 µM | > 100 µM | > 100 µM | > 200 µM | > 100 µM | > 100 µM | > 100 µM |
| O=CNCCCC[C@@H](NC(=O)[C@@H]1COC(c2ccccc2O)=N1)C(=O)O | > 100 µM | > 100 µM | > 100 µM | > 100 µM | > 100 µM | > 100 µM | > 100 µM | > 200 µM | > 100 µM | > 100 µM | 154 µM | > 100 µM | > 100 µM | > 100 µM |
| O=CNCCCCC(NC(=O)C1COC(c2ccccc2O)=N1)C(=O)O (stereo unspecified) [TRANSVALENCIN Z] | – | – | – | – | > 64 µg/mL | 16 µg/mL | > 64 µg/mL | – | 0.125 µg/mL | – | – | 1 µg/mL | – | – |
